pEC50: −log10 of the molar value. The source made the active and inactive calls. The calls are words filed in the database; no cut-off is given here.
What was measured:
Vasopressin V1a receptor = Vasopressin V1a receptor (Homo sapiens, UniProt P37288); experiment: Agonist activity at human V1A receptor expressed in HEK293 cells assessed as intracellular calcium level measured at 3 secs interval for 5 mins by fura-2/AM dye based micro spectrofluorometric method; assay type: functional, cell-based
Chain of Vasopressin V1a receptor (P37288 whole entry): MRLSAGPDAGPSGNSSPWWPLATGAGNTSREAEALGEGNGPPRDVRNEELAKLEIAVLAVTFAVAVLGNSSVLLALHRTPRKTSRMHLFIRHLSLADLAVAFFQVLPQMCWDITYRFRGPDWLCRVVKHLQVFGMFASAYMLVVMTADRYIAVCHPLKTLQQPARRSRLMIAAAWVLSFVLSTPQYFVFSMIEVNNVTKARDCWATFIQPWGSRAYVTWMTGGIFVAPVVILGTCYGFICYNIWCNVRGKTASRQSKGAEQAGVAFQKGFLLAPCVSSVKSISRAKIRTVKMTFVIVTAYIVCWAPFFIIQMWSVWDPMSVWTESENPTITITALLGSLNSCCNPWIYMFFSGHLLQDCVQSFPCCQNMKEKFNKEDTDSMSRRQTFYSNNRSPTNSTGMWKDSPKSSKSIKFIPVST
Summary of the method: (§1)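 HEK-293 cells stably expressing the receptor (G418-selected) were loaded with fura-2/AM for 30 min at 37 °C and washed in HEPES-buffered saline, pH 7.4. Fluorescence was read at 37 °C with 340/380 nm excitation, and F340/F380 was normalized to the 10 s baseline. Responses were expressed as % of the OT maximum (OTR) or the AVP maximum (V1A), with EC50 from 3 independent experiments at 20 cells/dish.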

Mus musculus [1] = experiment: Improvement in paternal nurturing behavior in CD38 knock out Slc:ICR mouse sire model of autism spectrum disorder assessed as parental scores to retrieve pups by sires at 100 ng/100 g, ip administered as single dose measured after 30 mins by parental retrieval test (reference value: 0 +/- 0 No units); assay type: functional
Mus musculus [2] = experiment: Improvement in paternal nurturing behavior in CD38 knock out Slc:ICR mouse sire model of autism spectrum disorder assessed as parental scores to retrieve pups by sires at 100 ng/100 g, ip administered as single dose measured after 24 hrs by parental retrieval test (reference value: 0 +/- 0 No units); assay type: functional
Vasopressin V1b receptor = molecular target: T1, Vasopressin V1b receptor (Homo sapiens, UniProt P47901); experiment: Agonist activity at human V1B receptor expressed in HEK293 cells assessed as intracellular calcium level measured at 3 secs interval for 5 mins by fura-2/AM dye based micro spectrofluorometric method; assay type: functional, cell-based
T1 sequence (P47901 whole entry): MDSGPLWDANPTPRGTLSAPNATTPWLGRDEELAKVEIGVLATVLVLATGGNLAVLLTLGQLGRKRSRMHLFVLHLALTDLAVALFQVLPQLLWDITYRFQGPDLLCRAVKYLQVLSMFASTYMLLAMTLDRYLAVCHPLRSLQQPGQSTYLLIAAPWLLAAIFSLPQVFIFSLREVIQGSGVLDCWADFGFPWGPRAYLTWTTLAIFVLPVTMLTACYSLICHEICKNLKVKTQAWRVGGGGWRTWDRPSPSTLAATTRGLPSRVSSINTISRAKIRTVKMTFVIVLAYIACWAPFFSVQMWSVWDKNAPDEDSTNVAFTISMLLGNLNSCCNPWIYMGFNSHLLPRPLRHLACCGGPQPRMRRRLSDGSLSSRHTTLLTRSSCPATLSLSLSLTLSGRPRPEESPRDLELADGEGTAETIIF

Oxytocin receptor = molecular target: T2, Oxytocin receptor (Homo sapiens, UniProt P30559); experiment: Agonist activity at human OTR receptor expressed in HEK293 cells assessed as intracellular calcium level measured at 3 secs interval for 5 mins by fura-2/AM dye based micro spectrofluorometric method; assay type: functional, cell-based; summary of the method: as §1
T2 sequence (P30559 whole entry): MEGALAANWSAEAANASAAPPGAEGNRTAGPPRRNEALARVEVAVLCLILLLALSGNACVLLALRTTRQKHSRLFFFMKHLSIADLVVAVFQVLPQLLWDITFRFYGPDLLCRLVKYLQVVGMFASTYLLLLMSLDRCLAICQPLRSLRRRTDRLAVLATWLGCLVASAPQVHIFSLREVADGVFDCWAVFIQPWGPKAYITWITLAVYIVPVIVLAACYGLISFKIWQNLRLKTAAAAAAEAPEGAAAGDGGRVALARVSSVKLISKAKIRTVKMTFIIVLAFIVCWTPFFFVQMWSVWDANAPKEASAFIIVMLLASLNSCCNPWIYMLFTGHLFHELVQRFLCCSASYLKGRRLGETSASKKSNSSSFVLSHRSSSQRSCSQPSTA

Mus musculus [3] = experiment: Improvement in paternal nurturing behavior in CD38 knock out Slc:ICR mouse sire model of autism spectrum disorder assessed as increase in parental scores to retrieve pups by sires at 100 ng/100 g, ip administered as single dose measured after 48 hrs by parental retrieval test; assay type: functional, organism-based
Summary of the method: (§2)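 This time-course test used CD38KOCC sires (Slc:ICR) paired with females. Each received a single ip dose of 100 ng/100 g body weight in PBS, with PBS as vehicle control. Paternal pup-retrieval scores were recorded at successive times after injection, including 6, 12, 24 and 48 h. Treatment effects were analysed by two-way ANOVA.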

Mus musculus [4] = experiment: Improvement in paternal nurturing behavior in CD38 knock out Slc:ICR mouse sire model of autism spectrum disorder assessed as increase in parental scores to retrieve pups by sires at 100 ng/100 g, ip administered as single dose measured after 12 hrs by parental retrieval test; assay type: functional, organism-based; summary of the method: as §2
[5] = molecular target: T3, Oxytocin receptor (Homo sapiens) (UniProt P30559); experiment: Agonist activity at human OTR receptor expressed in HEK293 cells measured at 3 secs interval for 5 mins by fura-2/AM dye based micro spectrofluorometric method relative to OT; assay type: cell-based
T3 sequence (whole entry): T2 sequence (P30559 whole entry)
Summary of the method: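 HEK-293 cells stably expressing human OTR (G418-selected) were loaded with fura-2/AM (final […] as printed) at 37 °C for 30 min, then washed in HEPES-buffered saline, pH 7.4. F340/F380 ratio was read every 3 s for 5 min at 37 °C, normalized to 10-s pre-application baseline, as % of maximal OT response. Three independent experiments, 20 cells per dish; EC50 derived.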

Mus musculus [6] = experiment: Improvement in paternal nurturing behavior in CD38 knock out Slc:ICR mouse sire model of autism spectrum disorder assessed as increase in parental scores to retrieve pups by sires at 100 ng/100 g, ip administered as single dose measured after 24 hrs by parental retrieval test; assay type: functional, organism-based
Mus musculus [7] = experiment: Improvement in paternal nurturing behavior in CD38 knock out Slc:ICR mouse sire model of autism spectrum disorder assessed as parental scores to retrieve pups by sires at 100 ng/100 g, ip administered as single dose measured after 6 hrs by parental retrieval test; assay type: functional, organism-based; summary of the method: as §2

Compound | pEC50 (Vasopressin V1a receptor) | Activity (Mus musculus [1]) | Activity (Mus musculus [2]) | pEC50 (Vasopressin V1b receptor) | pEC50 (Oxytocin receptor) | Activity (Mus musculus [3]) | Activity (Mus musculus [4]) | Emax [5] | Activity (Mus musculus [6]) | Activity (Mus musculus [7])
CCCCCCCCCCCCCCCCOC(=O)Oc1ccc(C[C@@H]2NC(=O)[C@@H](NC(=O)CCCCCCCCCCCCCCC)CSSC[C@@H](C(=O)N3CCC[C@H]3C(=O)N[C@@H](CC(C)C)C(=O)NCC(N)=O)NC(=O)[C@H](CC(N)=O)NC(=O)[C@H](CCC(N)=O)NC(=O)[C@H]([C@@H](C)CC)NC2=O)cc1 | < 4.00 | 2 | 5.2 | < 4.00 | < 4.00 | inactive | Active | 0% | Active | –
CCCCCCCCCCCCCCCCNC(=O)Oc1ccc(C[C@@H]2NC(=O)[C@@H](NC(=O)CCCCCCCCCCCCCCC)CSSC[C@@H](C(=O)N3CCC[C@H]3C(=O)N[C@@H](CC(C)C)C(=O)NCC(N)=O)NC(=O)[C@H](CC(N)=O)NC(=O)[C@H](CCC(N)=O)NC(=O)[C@H]([C@@H](C)CC)NC2=O)cc1 | < 4.00 | 1.9 | 3.4 | < 4.00 | < 4.00 | – | – | 0% | – | –
CCCCCCCCCCCCCCCOC(=O)Oc1ccc(C[C@@H]2NC(=O)[C@@H](NC(=O)CCCCCCCCCCCCCCC)CSSC[C@@H](C(=O)N3CCC[C@H]3C(=O)N[C@@H](CC(C)C)C(=O)NCC(N)=O)NC(=O)[C@H](CC(N)=O)NC(=O)[C@H](CCC(N)=O)NC(=O)[C@H]([C@@H](C)CC)NC2=O)cc1 | < 4.00 | 3.9 | 2.9 | < 4.00 | < 4.00 | – | – | 0% | – | –
CCCCCCCCCCCCCCCC(=O)N[C@H]1CSSC[C@@H](C(=O)N2CCC[C@H]2C(=O)N[C@@H](CC(C)C)C(=O)NCC(N)=O)NC(=O)[C@H](CC(N)=O)NC(=O)[C@H](CCC(N)=O)NC(=O)[C@H]([C@@H](C)CC)NC(=O)[C@H](Cc2ccc(OC(=O)OCCCCCCCCCCCCCC)cc2)NC1=O | < 4.00 | 6.8 | 3.1 | < 4.00 | – | – | – | 15.3% | – | –
CCCCCCCCCCCCCCCC(=O)N[C@H]1CSSC[C@@H](C(=O)N2CCC[C@H]2C(=O)N[C@@H](CC(C)C)C(=O)NCC(N)=O)NC(=O)[C@H](CC(N)=O)NC(=O)[C@H](CCC(N)=O)NC(=O)[C@H]([C@@H](C)CC)NC(=O)[C@H](Cc2ccc(OC(=O)NCCCCCCCCCCCCCC)cc2)NC1=O | < 4.00 | 3.3 | 3.6 | < 4.00 | < 4.00 | – | – | 0% | – | –
CCCCCCCCCCCCCCCNC(=O)Oc1ccc(C[C@@H]2NC(=O)[C@@H](NC(=O)CCCCCCCCCCCCCCC)CSSC[C@@H](C(=O)N3CCC[C@H]3C(=O)N[C@@H](CC(C)C)C(=O)NCC(N)=O)NC(=O)[C@H](CC(N)=O)NC(=O)[C@H](CCC(N)=O)NC(=O)[C@H]([C@@H](C)CC)NC2=O)cc1 | < 4.00 | 2 | 3.1 | < 4.00 | < 5.00 | – | – | – | – | –
CC[C@H](C)[C@@H]1NC(=O)[C@H](Cc2ccc(O)cc2)NC(=O)[C@@H](N)CSSC[C@@H](C(=O)N2CCC[C@H]2C(=O)N[C@@H](CC(C)C)C(=O)NCC(N)=O)NC(=O)[C@H](CC(N)=O)NC(=O)[C@H](CCC(N)=O)NC1=O [OXYTOCIN] | – | 5.3 | 0 | – | – | – | – | – | – | inactive

Source: ChEMBL document CHEMBL4387760, “Synthesis of oxytocin derivatives lipidated via a carbonate or carbamate linkage as a long-acting therapeutic agent for social impairment-like behaviors” (Bioorg Med Chem, 2019)
